Experimental data from publication PMC3404467 (Journal of Medicinal Chemistry, 2012).

Legend:
hNPFF1R [1] = target: T1, hNPFF1R (Homo sapiens, UniProt Q9GZQ6); experiment: IP accumulation assay, wt hNPFF1R in COS-7 cells with chimeric G-protein; type: cell-based; conditions: for functional behaviour at NPFF1R: IP accumulation assays; for functional behaviour at NPFF1R / IP accumulation at NPFF1R: wt NPFF1R; for x-fold: wt hNPFF1R, EC50(compound)/EC50(endogenous ligand NPVF at wt); for IP accumulation at NPFF1R: at 10 μM
human NPFF2 receptor = human NPFF2 receptor (Homo sapiens, UniProt Q9Y5X5); experiment: IP accumulation assay, wt hNPFF2R in COS-7 cells with chimeric G-protein; type: cell-based; conditions: for functional behaviour at NPFF2R: IP accumulation assays, wt NPFF2R; for x-fold: wt hNPFF2R, EC50(compound)/EC50(NPFF at wt)
Y^7.35A_hNPFF2R = Y^7.35A_hNPFF2R (Homo sapiens, UniProt Q9Y5X5, Y417A); experiment: IP accumulation assay, Y^7.35A mutant of hNPFF2R; type: cell-based; conditions: Y^7.35A hNPFF2R; ratio to EC50 of NPFF at wt
hNPFF1R [2] = target: T1, hNPFF1R; conditions: CHO-hNPFF1R cells, up to 10 μM; cited from earlier work
hNPFF2R = conditions: cited from earlier work
COS-7 cells = experiment: Resazurin-based cell viability assay; design: species or system African Green Monkey; conditions: 2 h incubation, at high compound concentrations
How it was run: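 COS-7 cells seeded 30,000/well, grown to subconfluency, exposed 2 h to varying concentrations in DMEM (4.5 g/L glucose, L-glutamine, 10% heat-inactivated FCS). Controls were 70% EtOH for 10 min and FCS medium. Cells were washed twice in serum-free medium, then given 10% resazurin in serum-free medium for 2 h at 37°C. Resorufin fluorescence was read at ex 550/em 595 nm. Two independent experiments, triplicates; IC50 derived.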

Y^5.38A hNPFF2 receptor = Y^5.38A hNPFF2 receptor (Homo sapiens, UniProt Q9Y5X5, Y321A); experiment: IP accumulation assay, Y^5.38A mutant of hNPFF2R; type: cell-based; conditions: Y^5.38A hNPFF2R; ratio to EC50 of NPFF at wt
D^6.59A_hNPFF2R = D^6.59A_hNPFF2R (Homo sapiens, UniProt Q9Y5X5, D400A); experiment: IP accumulation assay, D^6.59A mutant of hNPFF2R; type: cell-based; conditions: D^6.59A hNPFF2R; ratio to EC50 of NPFF at wt
Y^7.33A_hNPFF2R = Y^7.33A_hNPFF2R (Homo sapiens, UniProt Q9Y5X5, Y415A); experiment: IP accumulation assay, Y^7.33A mutant of hNPFF2R; type: cell-based; conditions: Y^7.33A hNPFF2R; ratio to EC50 of NPFF at wt
hNPFF1R [3] = target: T1, hNPFF1R; experiment: Antagonism: NPVF concentration-response curves; type: cell-based; conditions: against NPVF
[4] = rats, spinal nerve ligation; cited from earlier work

T1 sequence (Q9GZQ6 whole entry): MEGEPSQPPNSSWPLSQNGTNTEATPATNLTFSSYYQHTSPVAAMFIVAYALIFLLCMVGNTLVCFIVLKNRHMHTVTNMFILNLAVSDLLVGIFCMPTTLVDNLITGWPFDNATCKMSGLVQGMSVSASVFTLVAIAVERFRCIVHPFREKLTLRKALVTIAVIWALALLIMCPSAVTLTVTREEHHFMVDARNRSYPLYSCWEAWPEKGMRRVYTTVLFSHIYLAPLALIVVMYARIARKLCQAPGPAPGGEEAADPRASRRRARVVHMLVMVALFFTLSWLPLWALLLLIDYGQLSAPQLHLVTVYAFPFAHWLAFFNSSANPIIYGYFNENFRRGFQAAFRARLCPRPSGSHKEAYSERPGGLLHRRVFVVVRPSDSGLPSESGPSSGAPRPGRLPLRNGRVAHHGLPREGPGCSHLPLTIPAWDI
human NPFF2 receptor, sequence (Q9Y5X5 whole entry): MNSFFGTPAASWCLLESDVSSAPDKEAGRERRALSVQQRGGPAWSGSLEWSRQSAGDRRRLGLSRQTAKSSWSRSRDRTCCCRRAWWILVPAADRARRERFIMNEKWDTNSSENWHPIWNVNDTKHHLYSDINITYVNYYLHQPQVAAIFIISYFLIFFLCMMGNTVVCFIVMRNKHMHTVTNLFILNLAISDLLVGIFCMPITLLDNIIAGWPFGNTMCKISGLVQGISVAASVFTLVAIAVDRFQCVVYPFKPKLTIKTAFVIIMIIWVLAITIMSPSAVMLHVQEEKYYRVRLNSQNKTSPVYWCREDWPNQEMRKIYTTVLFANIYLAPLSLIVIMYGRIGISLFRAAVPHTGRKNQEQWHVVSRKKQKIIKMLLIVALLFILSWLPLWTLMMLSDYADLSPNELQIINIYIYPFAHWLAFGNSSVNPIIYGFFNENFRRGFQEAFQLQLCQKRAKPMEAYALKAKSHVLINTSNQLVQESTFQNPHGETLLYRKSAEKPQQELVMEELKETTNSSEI
Y^7.35A_hNPFF2R, sequence (Q9Y5X5 whole entry Y417A): as the sequence (Q9Y5X5 whole entry) above, with Y417A counted along it
D^6.59A_hNPFF2R, sequence (Q9Y5X5 whole entry D400A): as the sequence (Q9Y5X5 whole entry) above, with D400A counted along it
Y^5.38A hNPFF2 receptor, sequence (Q9Y5X5 whole entry Y321A): as the sequence (Q9Y5X5 whole entry) above, with Y321A counted along it
Y^7.33A_hNPFF2R, sequence (Q9Y5X5 whole entry Y415A): as the sequence (Q9Y5X5 whole entry) above, with Y415A counted along it

functional behaviour at NPFF1R (hNPFF1R [1]) | x-fold (hNPFF1R [1]) [fold] | functional behaviour at NPFF2R (human NPFF2 receptor) | x-fold (human NPFF2 receptor) [fold] | x-fold (Y^7.35A_hNPFF2R) [fold] | EC50 (human NPFF2 receptor) [nM] | IP accumulation at NPFF1R (hNPFF1R [1]) | x-fold (Y^5.38A hNPFF2 receptor) [fold] | x-fold (D^6.59A_hNPFF2R) [fold] | x-fold (Y^7.33A_hNPFF2R) [fold] | Schild plot slope (hNPFF1R [3]) | Compound | activity in cAMP accumulation assay (hNPFF1R [2]) | effect on stimulation of [^35S]GTPγS binding (hNPFF2R; hNPFF2R membranes, up to 100 μM) | right-shift of concentration-effect curves of NPFF (hNPFF2R; in the presence of high concentrations of RF9) | cytotoxicity (relative cell viability) (COS-7 cells) | antinociceptive effect on mechanical allodynia [4]
partial agonists | – | full agonists | – | – | – | – | – | – | – | – | N=C(N)N/N=C/c1ccc(Cl)c(C(F)(F)F)c1 [AC-099] | – | – | – | – | –
full agonist | 3308 | full agonists | 977 | 738 | 1160 ± 638 | – | – | – | – | – | N=C(N)N/N=C/c1ccc(-c2ccc(Br)cc2C(F)(F)F)o1 [AC-216] | – | – | – | cytotoxic effect | –
competitive antagonism | – | full agonists | 175 | 177 | – | no IP accumulation | 1440 | 5211 | 4901 | 1.04 ± 0.19 | N=C(N)N/N=C/C12CC3CC(CC(C3)C1)C2 [AC-970] | – | – | – | cytotoxic effect | reversing established mechanical allodynia
partial agonists | 310 | full agonists | 1291 | – | – | – | – | – | – | – | N=C(N)N/N=C/c1ccc(Br)c(Br)c1 [AC-093] | – | – | – | cytotoxic effect | –
competitive antagonist | – | partial agonist | 137 | 66 | – | no IP accumulation | – | – | – | 0.89 ± 0.05 | NC(N)=NCCC[C@@H](NC(=O)C(c1ccccc1)c1ccccc1)C(=O)NCc1ccc(O)cc1 [BIBP3226, (R)-N(2)-(diphenylacetyl)-N-[(4-hydroxyphenyl)-methyl]-argininamide, reference compound] | – | – | – | – | –

Compound | functional behaviour at NPFF1R (hNPFF1R [1]) | x-fold (hNPFF1R [1]) [fold] | functional behaviour at NPFF2R (human NPFF2 receptor) | x-fold (human NPFF2 receptor) [fold] | x-fold (Y^7.35A_hNPFF2R) [fold] | EC50 (human NPFF2 receptor) [nM] | IP accumulation at NPFF1R (hNPFF1R [1]) | x-fold (Y^5.38A hNPFF2 receptor) [fold] | x-fold (D^6.59A_hNPFF2R) [fold] | x-fold (Y^7.33A_hNPFF2R) [fold] | Schild plot slope (hNPFF1R [3]) | activity in cAMP accumulation assay (hNPFF1R [2]) | effect on stimulation of [^35S]GTPγS binding (hNPFF2R; hNPFF2R membranes, up to 100 μM) | right-shift of concentration-effect curves of NPFF (hNPFF2R; in the presence of high concentrations of RF9) | cytotoxicity (relative cell viability) (COS-7 cells) | antinociceptive effect on mechanical allodynia [4]
N=C(N)NCCC[C@H](NC(=O)C12CC3CC(CC(C3)C1)C2)C(=O)N[C@@H](Cc1ccccc1)C(N)=O [RF9, 1-Adamantanecarbonyl-RF-NH2, reference compound] | agonistic activity | 41 | agonistic activity | 222 | 277 | – | – | – | – | – | – | inactive | no effect | ~ 160 fold | – | –
